The target in assay [1] is T1, Retinoic acid receptor beta (Homo sapiens, UniProt P10826).
T1 sequence (P10826 whole entry): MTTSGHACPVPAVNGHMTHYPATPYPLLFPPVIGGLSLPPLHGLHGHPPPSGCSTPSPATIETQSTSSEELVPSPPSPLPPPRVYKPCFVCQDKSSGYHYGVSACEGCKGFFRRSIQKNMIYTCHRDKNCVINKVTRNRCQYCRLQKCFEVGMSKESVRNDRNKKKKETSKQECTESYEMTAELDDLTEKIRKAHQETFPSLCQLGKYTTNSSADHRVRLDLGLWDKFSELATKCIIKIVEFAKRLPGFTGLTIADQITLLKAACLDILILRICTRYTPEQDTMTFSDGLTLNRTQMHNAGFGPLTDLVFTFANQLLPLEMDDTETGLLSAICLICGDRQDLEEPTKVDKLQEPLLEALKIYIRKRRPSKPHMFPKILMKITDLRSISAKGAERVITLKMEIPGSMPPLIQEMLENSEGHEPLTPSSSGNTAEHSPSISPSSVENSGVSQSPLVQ
In words: Antagonist activity at recombinant human RAR-beta expressed in mammalian cells in presence of ATRA by luciferase reporter gene based transactivation assay. The format is cell-based. For orientation: In a reporter assay the amount or activity of a reporter protein is the signal.

Assay [2] addresses T2, Retinoic acid receptor gamma (Homo sapiens, UniProt P13631).
T2 sequence (P13631 whole entry): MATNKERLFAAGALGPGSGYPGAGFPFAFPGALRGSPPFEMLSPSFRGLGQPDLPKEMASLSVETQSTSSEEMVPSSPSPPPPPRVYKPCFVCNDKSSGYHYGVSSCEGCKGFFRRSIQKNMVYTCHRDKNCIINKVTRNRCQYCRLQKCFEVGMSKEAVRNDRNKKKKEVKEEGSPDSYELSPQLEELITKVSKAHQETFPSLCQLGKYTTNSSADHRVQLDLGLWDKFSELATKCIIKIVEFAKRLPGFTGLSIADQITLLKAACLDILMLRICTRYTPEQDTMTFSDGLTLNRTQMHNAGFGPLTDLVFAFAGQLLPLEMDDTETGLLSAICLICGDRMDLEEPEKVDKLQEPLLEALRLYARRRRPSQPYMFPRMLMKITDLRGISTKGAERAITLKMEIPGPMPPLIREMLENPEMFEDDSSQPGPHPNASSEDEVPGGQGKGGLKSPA
In words: Antagonist activity at recombinant human RAR-gamma expressed in mammalian cells in presence of ATRA by luciferase reporter gene based transactivation assay. It counts as cell-based. The method, boiled down:
(§1)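 Compounds 8-point dose response in triplicate, DMSO final 0.4%; overnight at 37 °C, 5% CO2; luminescence after 30 min detection reagent. IC50 by four-parameter logistic fit; agonist-free wells set background.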

Assay [3] has as its target T3, Retinoic acid receptor alpha (Homo sapiens, UniProt P10276).
T3 sequence (P10276 whole entry): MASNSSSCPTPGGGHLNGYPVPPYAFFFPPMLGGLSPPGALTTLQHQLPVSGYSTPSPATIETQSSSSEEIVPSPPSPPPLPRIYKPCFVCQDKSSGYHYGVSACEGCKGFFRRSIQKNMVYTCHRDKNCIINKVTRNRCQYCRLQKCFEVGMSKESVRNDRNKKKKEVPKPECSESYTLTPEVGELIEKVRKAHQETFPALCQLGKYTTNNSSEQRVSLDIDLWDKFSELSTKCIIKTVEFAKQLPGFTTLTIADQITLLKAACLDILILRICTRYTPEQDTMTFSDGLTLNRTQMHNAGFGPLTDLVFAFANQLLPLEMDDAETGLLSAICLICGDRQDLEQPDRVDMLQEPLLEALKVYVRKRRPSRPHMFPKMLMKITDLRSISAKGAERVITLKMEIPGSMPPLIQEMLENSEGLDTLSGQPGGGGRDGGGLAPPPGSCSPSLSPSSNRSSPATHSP
In words: Antagonist activity at recombinant human RAR-alpha expressed in mammalian cells in presence of 9-cis-RA by luciferase reporter gene based transactivation assay. The format is cell-based. In short, it runs like this: as §1

Assay [4] addresses T4, Retinoic acid receptor alpha (Homo sapiens) (UniProt P10276).
T4 sequence (whole entry): T3 sequence (P10276 whole entry)
The assay is described as follows: Agonist activity at recombinant human RAR-alpha expressed in mammalian cells by luciferase reporter gene based transactivation assay relative to control. It counts as cell-based. The method, boiled down: (§2)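 Transactivation in proprietary reporter cells expressing recombinant human RAR subtype with RARE-linked beetle luciferase. Compounds in DMSO (final 0.4%), 8-point dose response in triplicate; cells added, incubated overnight at 37 °C, 5% CO2, then luciferase reagent 30 min r.t., luminescence read.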

Assay [5] deals with T5, Retinoic acid receptor beta (Homo sapiens) (UniProt P10826).
T5 sequence (whole entry): T1 sequence (P10826 whole entry)
The assay is described as follows: Agonist activity at recombinant human RAR-beta expressed in mammalian cells by luciferase reporter gene based transactivation assay relative to control. The format is cell-based. The method, boiled down: as §2

For assay [6], the target named is T6, Retinoic acid receptor gamma (Homo sapiens) (UniProt P13631).
T6 sequence (whole entry): T2 sequence (P13631 whole entry)
In words: Agonist activity at recombinant human RAR-gamma expressed in mammalian cells by luciferase reporter gene based transactivation assay relative to control. It counts as cell-based. In short, it runs like this: as §2

In assay [7] the target is T1, Retinoic acid receptor beta. The assay is described as follows: Agonist activity at recombinant human RAR-beta expressed in mammalian cells by luciferase reporter gene based transactivation assay. The format is cell-based. The method, boiled down: (§3)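 Human RAR-subtype luciferase reporter cells (RARE-driven). Compounds in DMSO (final 0.4%) tested as 8-point dose response in triplicate. Incubated overnight at 37 °C in 5% CO2, then detection reagent 30 min at r.t. and luminescence measured. EC50 by four-parameter logistic fit, mean ± SEM from geometric mean of log EC50 across independent experiments.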

Assay [8] concerns the target T2, Retinoic acid receptor gamma. The assay is described as follows: Agonist activity at recombinant human RAR-gamma expressed in mammalian cells by luciferase reporter gene based transactivation assay. The format is cell-based. The method, boiled down:
as §3

Assay [9] deals with T3, Retinoic acid receptor alpha.

The source of these data is ChEMBL document CHEMBL5634116, “Strategies for developing retinoic acid receptor alpha-selective antagonists as novel agents for male contraception” (Eur J Med Chem, 2023).

For the compound `Cc1ccc(C2=CC(C)(C)Oc3c(Br)cc(S(=O)(=O)Nc4ccc(C(=O)O)cc4)cc32)cc1`, the IC50 in [1], in assay [2] and in [3] was greater than 3.3 µM each time.
With `Cc1ccc(C2=CC(C)(C)Oc3ccc(S(=O)(=O)Nc4ccc(C(=O)O)cc4)cc32)cc1`, the IC50 in [1], in [2] and in [3] was greater than 3.3 µM throughout.
In the case of `CC1(C)CC=C(c2ccc(N3CCOCC3)cc2)c2cc(C(=O)Nc3ccc(C(=O)O)cc3)ccc21`, the values for the IC50 in [1], in assay [2] and in assay [3] were greater than 3.3 µM, 1.5 µM and 1.1 µM, respectively.
For `CC1(C)CC=C(c2ccc(CN3CCOCC3)cc2)c2cc(C(=O)Nc3ccc(C(=O)O)cc3)ccc21`, the Emax in assay [4], in [5] and in [6] was 0% in each case. Moreover, the IC50 in assay [1] is 0.173 µM; in [2], greater than 3.3 µM; in assay [3] it was 0.52 µM.
As for `Cc1ccc(C2=CC(C)(C)Oc3ccc(S(=O)(=O)Nc4cc(F)c(C(=O)O)c(F)c4)cc32)cc1`, the IC50 in [1], in [2] and in assay [3] was greater than 3.3 µM in each case.
As for `CC1(C)CC=C(c2ccccc2)c2cc(NC(=O)Nc3ccc(C(=O)O)cc3)ccc21`, the IC50 in [1], in [2] and in [3] was greater than 3.3 µM each time.
As for `CC1(C)CC=C(c2cnc3ccccc3c2)c2cc(C(=O)Nc3ccc(C(=O)O)cc3)ccc21`, the IC50 was 0.26 µM in assay [1], 2.7 µM in assay [2] and 0.27 µM in [3].
Regarding `CC1(C)CC=C(c2cccs2)c2cc(C(=O)Nc3ccc(C(=O)O)cc3)ccc21`, the Emax in assay [4] is 3%; in assay [5] (filed as agonist), 167%. In addition, the EC50 in assay [7] came to 0.015 µM. The 50% inhibitory concentration (IC50) was greater than 3.3 µM in [1], greater than 3.3 µM in assay [2] and 0.44 µM in [3].
As to `Cc1ccc(C2=CCC(C)(C)c3ccc(C(=O)Nc4ccc(C(=O)O)cc4)cc32)cc1`, the results for the Emax in assay [4], in assay [5] (filed as agonist) and in assay [6] were 9%, 46% and 15%, respectively. The EC50 in [7] is 0.055 µM; in assay [8], greater than 3.3 µM. The IC50 in assay [1] is greater than 3.3 µM; in assay [2] it was 2.6 µM; in [3] it was 0.029 µM.
Consider `Cc1ccc(C2=CCC(C)(C)c3ccc(C(=O)Nc4cc(F)c(C(=O)O)c(F)c4)cc32)cc1`, for which the IC50 in assay [1] is greater than 3.3 µM; in [2] it was greater than 3.3 µM; in [3] it was 0.43 µM.
For `CC1(C)CC=C(c2ccc(N3CCOCC3)cc2)c2cc(NC(=O)c3ccc(C(=O)O)c([N+](=O)[O-])c3)ccc21`, the IC50 in assay [1], in [2] and in assay [3] was greater than 3.3 µM throughout.
In the case of `Cc1ccc(C2=CCC(C)(C)c3ccc(NC(=O)Nc4ccc(C(=O)O)cc4)cc32)cc1`, the IC50 is 0.84 µM in assay [1], greater than 3.3 µM in assay [2] and greater than 3.3 µM in assay [3].
As for `CC1(C)CC=C(c2ccc(N3CCOCC3)cc2)c2cc(NC(=O)Nc3ccc(C(=O)O)cc3)ccc21`, the IC50 in assay [1], in assay [2] and in assay [3] was greater than 3.3 µM throughout.
On to `Cc1ccc(C2=CCC(C)(C)c3ccc(C(=O)N4CCc5cc(C(=O)O)ccc5C4)cc32)cc1`, for which the IC50 in [1], in assay [2] and in assay [3] was greater than 3.3 µM throughout.
For the compound `Cc1ccc(C2=CC(C)(C)Oc3ccc(NS(=O)(=O)c4ccc(C(=O)O)cc4)cc32)cc1`, the IC50 in [1], in assay [2] and in [3] was greater than 3.3 µM in each case.
As for `CC1(C)CC=C(c2ccc(C(=O)N3CCOCC3)cc2)c2cc(NC(=O)c3ccc(C(=O)O)cc3)ccc21`, the IC50 in assay [1], in [2] and in assay [3] was greater than 3.3 µM each time.
In the case of `CC1(C)CC=C(c2ccc(N3CCOCC3)cc2)c2cc(NC(=O)c3ccc(C(=O)O)cc3)ccc21`, the IC50 in [1] was 0.73 µM; in [2], greater than 3.3 µM; in assay [3] it was greater than 3.3 µM.
Turning to `Cc1ccc(C2=CCC(C)(C)c3ccc(-c4ccc5cc(C(=O)O)ccc5n4)cc32)cc1`, the IC50 in [1] is 0.021 µM; in assay [2], 0.13 µM; in [3], greater than 3.3 µM.
With `Cc1ccc(C2=CC(C)(C)Oc3c(Br)cc(S(=O)(=O)Nc4cc(F)c(C(=O)O)c(F)c4)cc32)cc1`, the IC50 in assay [1], in assay [2] and in assay [3] was greater than 3.3 µM each time.
On to `Cc1ccc(C2=CCC(C)(C)c3ccc(C(=O)NCc4ccc(C(=O)O)cc4)cc32)cc1`, for which the half-inhibitory concentration (IC50) in assay [1], in assay [2] and in assay [3] was greater than 3.3 µM each time.
As to `CC1(C)CC=C(c2ccccc2)c2cc(C(=O)Nc3ccc(C(=O)O)cc3)ccc21`, the Emax in [4] was determined as 4%; in assay [5] (filed as agonist), 150%; in [6] (filed as agonist), 47%. For the same compound, the EC50 worked out at 0.025 µM in assay [7] and 0.56 µM in assay [8]. The IC50 in assay [1] was greater than 3.3 µM; in assay [2], greater than 3.3 µM; in [3] it was 0.14 µM.
Take `CC1(C)CC=C(c2ccccc2)c2cc(C(=O)NCc3ccc(C(=O)O)cc3)ccc21`: the IC50 in assay [1], in assay [2] and in assay [3] was greater than 3.3 µM in each case.
As to `CC1(C)CC=C(c2ccc(CN3CCOCC3)cc2)c2cc(NC(=O)c3ccc(C(=O)O)cc3)ccc21`, the IC50 was greater than 3.3 µM in assay [1], greater than 3.3 µM in assay [2] and 1.5 µM in assay [3].
On to `Cc1ccc(C2=CCC(C)(C)c3ccc(N4CCc5cc(C(=O)O)ccc5C4)cc32)cc1`, for which the results for the IC50 in assay [1], in assay [2] and in assay [3] were 0.35 µM, greater than 3.3 µM and greater than 3.3 µM, respectively.
For `CC1(C)CC=C(c2ccccc2)c2cc(/C=C/c3ccc(C(=O)O)cc3)ccc21`, the IC50 in assay [9] was roughly 0.01 µM; in [2], 0.0075 µM; in assay [3], 0.0094 µM. In addition, the EC50 in assay [8] was determined as 0.12 µM. Also, the Emax in assay [6] worked out at 26%.

As usually defined, the IC50 is the concentration at which inhibition is half-maximal. In general, Emax refers to the greatest response seen or fitted, relative to the assay's reference. One may read the EC50 as the midpoint of the concentration-response curve.
